Measurements gathered from unrelated publications.
Protocols differ between the studies behind these lines. pEC50, pIC50, pKi: −log10 of the molar value.
HLA class I histocompatibility antigen, A alpha chain: HLA class I histocompatibility antigen, A alpha chain (Homo sapiens, UniProt P04439)
BACE1: Beta-secretase 1 (BACE1, Homo sapiens, UniProt P56817)

Structure (SMILES)	target	observed	action	method	quantity	result
CSCC[C@H](NC(=O)[C@@H](N)CCCNC(=N)N)C(=O)N[C@@H](Cc1ccccc1)C(=O)NCC(=O)N1CCC[C@H]1C(=O)N[C@H](C(=O)N[C@@H](CCC(N)=O)C(=O)N[C@H](C(=O)N[C@@H](Cc1ccc(O)cc1)C(=O)O)[C@@H](C)O)C(C)C	HLA class I histocompatibility antigen, A alpha chain	cell-free assay	–	–	pIC50	7.35
C=CCOc1ccc(C(=O)/C=C/c2ccc(OC)cc2)c(OS(=O)(=O)c2ccccc2[N+](=O)[O-])c1I	BACE1	enzyme activity	inhibitor	fluorescence	pIC50	4.62
COc1cc2c(cc1OC)CN(CCc1ccc(NC(=O)c3cccc4c(=O)c5cccc(OC)c5[nH]c34)cc1)CC2	D(2) dopamine receptor (DRD2, Homo sapiens, UniProt P14416)	cell-free assay	–	–	pKi	6.03
CSCC[C@H](NC(=O)[C@@H](N)CCCCN)C(=O)N[C@@H](Cc1c[nH]c2ccccc12)C(=O)NCC(=O)N[C@@H](CCCCN)C(=O)N1CCC[C@H]1C(=O)N[C@@H](CCSC)C(=O)N[C@H](C(=O)N[C@@H](Cc1ccccc1)C(=O)O)[C@@H](C)O	HLA class I histocompatibility antigen, A alpha chain	cell-free assay	–	–	pIC50	6.67
C=CCOc1ccc(C(=O)/C=C/c2cccc(F)c2)c(OS(=O)(=O)c2ccc(F)cc2)c1I	BACE1	enzyme activity	inhibitor	fluorescence	pIC50	4.56
CC[C@H](C)[C@H](NC(=O)[C@@H](N)CCCNC(=N)N)C(=O)N[C@@H](Cc1ccc(O)cc1)C(=O)NCC(=O)N1CCC[C@H]1C(=O)N1CCC[C@H]1C(=O)N[C@@H](Cc1c[nH]cn1)C(=O)N[C@@H](CCC(N)=O)C(=O)N[C@@H](Cc1ccccc1)C(=O)O	HLA class I histocompatibility antigen, A alpha chain	cell-free assay	–	–	pIC50	6.42
CCOC(=O)c1ccc(OC(=O)CCCCCN=C(N)N)cc1	Transmembrane protease serine 6 (Homo sapiens, UniProt Q8IU80)	enzyme activity	inhibitor	–	pIC50	6.39
C=CCOc1ccc(C(=O)/C=C/c2ccc(OC)cc2)c(OS(=O)(=O)c2ccc(OC)cc2)c1I	BACE1	enzyme activity	inhibitor	fluorescence	pIC50	4.74
CCCC[C@H](NC(C)=O)C(=O)N[C@H]1CC(=O)NCCCC[C@@H](C(=O)N2CCC[C@@H]2C(=O)N[C@@H](C(=O)N2CCC[C@@H]2C(N)=O)C(C)C)NC(=O)[C@H](Cc2c[nH]c3ccccc23)NC(=O)[C@H](CCCNC(=N)N)NC(=O)[C@@H](Cc2ccccc2)NC(=O)[C@@H]2CCCN2C1=O	Melanocortin receptor 3 (MC3R, Homo sapiens, UniProt P41968)	cAMP	agonist	–	pEC50	< 6.00
COc1cc(C(F)(F)F)c(OC)cc1C1CCCNC1 (stereo not shown)	5-hydroxytryptamine receptor 2C (Htr2c, Mus musculus, UniProt P34968)	G protein activation	agonist	BRET	pEC50	7.51
